≈ marks a conversion by molar mass, not a printed value.
How the values were obtained:
Type in all cases: functional, Salmonella enterica subsp. enterica serovar Enteritidis
Salmonella enteritidis [1] = assay: Antimicrobial activity against ciprofloxacin-resistant Salmonella enterica serovar enteritidis isolate 5408-cip harboring gyrA gene, gyrB E466D, parE V461G mutant gene by Etest
How it was run: (§1)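 Wild-type alleles of the target genes were carried on plasmids and introduced into the ciprofloxacin-selected mutants by electrotransformation. Transformants were selected on LB agar with 50 µg/ml kanamycin at 37°C overnight. Quinolone MICs of the transformants were read by Etest strips alongside those of the parent and mutant strains.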

Salmonella enteritidis [2] = assay: Antimicrobial activity against soxS::aph-deficient ciprofloxacin-resistant Salmonella enterica serovar enteritidis isolate 104-cip harboring gyrA D87Y,S83F mutant gene by Etest
How it was run: (§2)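 Deletions (acrB, marA, soxS or ramA) were moved from SL1344 mutants into the isolates by P22 phage transduction. Transductants were selected on LB agar with 50 µg/ml kanamycin, and insertion of the kanamycin resistance gene was confirmed by PCR. MICs were then determined by Etest.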

Salmonella enteritidis [3] = assay: Antimicrobial activity against Salmonella enterica serovar enteritidis isolate 58 harboring gyrA D87Y mutant gene by Etest
Salmonella enteritidis [4] = assay: Antimicrobial activity against acrB::aph-deficient ciprofloxacin-resistant Salmonella enterica serovar enteritidis isolate 5408-cip harboring gyrA D87Y, gyrB E466D, parE V461G mutant gene by Etest; how it was run: as §2
Salmonella enteritidis [5] = assay: Antimicrobial activity against ciprofloxacin-resistant Salmonella enterica serovar enteritidis isolate 5408-cip harboring parE gene gyrA D87Y, gyrB E466D mutant gene by Etest; how it was run: as §1
Salmonella enteritidis [6] = assay: Antimicrobial activity against acrB::aph-deficient Salmonella enterica serovar enteritidis isolate 104 harboring gyrA D87Y mutant gene by Etest; how it was run: as §2
Salmonella enteritidis [7] = assay: Antimicrobial activity against Salmonella enterica serovar enteritidis isolate 5408 harboring gyrA gene by Etest
Salmonella enteritidis [8] = assay: Antimicrobial activity against Salmonella enterica serovar enteritidis isolate NCTC 13349 by Etest
Salmonella enteritidis [9] = assay: Antimicrobial activity against Salmonella enterica serovar enteritidis isolate 51 harboring gyrA D87Y mutant gene by Etest
Salmonella enteritidis [10] = assay: Antimicrobial activity against acrB::aph-deficient Salmonella enterica serovar enteritidis isolate 4931 harboring gyrA D87Y mutant gene by Etest; how it was run: as §2
Salmonella enteritidis [11] = assay: Antimicrobial activity against acrB::aph-deficient ciprofloxacin-resistant Salmonella enterica serovar enteritidis isolate 104-cip harboring gyrA D87Y,S83F mutant gene by Etest; how it was run: as §2
Salmonella enteritidis [12] = assay: Antimicrobial activity against Salmonella enterica serovar enteritidis isolate 104 harboring gyrA gene by Etest
Salmonella enteritidis [13] = assay: Antimicrobial activity against acrB::aph-deficient Salmonella enterica serovar enteritidis isolate 51 harboring gyrA D87Y mutant gene by Etest; how it was run: as §2
Salmonella enteritidis [14] = assay: Antimicrobial activity against ramA::aph-deficient ciprofloxacin-resistant Salmonella enterica serovar enteritidis isolate 5408-cip harboring gyrA D87Y, gyrB E466D, parE V461G mutant gene by Etest; how it was run: as §2
Salmonella enteritidis [15] = assay: Antimicrobial activity against Salmonella enterica serovar enteritidis isolate 54 harboring gyrA D87Y mutant gene by Etest
Salmonella enteritidis [16] = assay: Antimicrobial activity against ciprofloxacin-resistant Salmonella enterica serovar enteritidis isolate 5408-cip harboring gyrB gene gyrA D87Y, parE V461G mutant gene by Etest; how it was run: as §1
Salmonella enteritidis [17] = assay: Antimicrobial activity against Salmonella enterica serovar enteritidis isolate CUH48 by Etest
Salmonella enteritidis [18] = assay: Antimicrobial activity against acrB::aph-deficient Salmonella enterica serovar enteritidis isolate CUH60 harboring gyrA D87Y mutant gene by Etest; how it was run: as §2
Salmonella enteritidis [19] = assay: Antimicrobial activity against ciprofloxacin-resistant Salmonella enterica serovar enteritidis isolate 104-cip harboring gyrA gene by Etest; how it was run: as §1
Salmonella enteritidis [20] = assay: Antimicrobial activity against marA::aph-deficient ciprofloxacin-resistant Salmonella enterica serovar enteritidis isolate 104-cip harboring gyrA D87Y,S83F mutant gene by Etest; how it was run: as §2
Salmonella enteritidis [21] = assay: Antimicrobial activity against acrB::aph-deficient Salmonella enterica serovar enteritidis isolate 5408 harboring gyrA D87Y mutant gene by Etest; how it was run: as §2
Salmonella enteritidis [22] = assay: Antimicrobial activity against Salmonella enterica serovar enteritidis isolate CUH52 by Etest
Salmonella enteritidis [23] = assay: Antimicrobial activity against Salmonella enterica serovar enteritidis isolate CUH60 harboring gyrA D87Y mutant gene by Etest
Salmonella enteritidis [24] = assay: Antimicrobial activity against Salmonella enterica serovar enteritidis isolate 5408 harboring gyrA D87Y mutant gene by Etest
Salmonella enteritidis [25] = assay: Antimicrobial activity against Salmonella enterica serovar enteritidis isolate 104-cip harboring gyrA D87Y,S83F mutant gene by Etest
Salmonella enteritidis [26] = assay: Antimicrobial activity against Salmonella enterica serovar enteritidis isolate 4931 harboring gyrA D87Y mutant gene by Etest
Salmonella enteritidis [27] = assay: Antimicrobial activity against ciprofloxacin-resistant Salmonella enterica serovar enteritidis isolate 5408-cip harboring gyrA D87Y, gyrB E466D, parE V461G mutant gene by Etest
Salmonella enteritidis [28] = assay: Antimicrobial activity against Salmonella enterica serovar enteritidis isolate 104 harboring gyrA D87Y mutant gene by Etest

Structure (SMILES)	MIC (Salmonella enteritidis [1]) [µg/mL]	MIC (Salmonella enteritidis [2]) [µg/mL]	MIC (Salmonella enteritidis [3]) [µg/mL]	MIC (Salmonella enteritidis [4]) [µg/mL]	MIC (Salmonella enteritidis [5]) [µg/mL]	MIC (Salmonella enteritidis [6]) [µg/mL]	MIC (Salmonella enteritidis [7]) [µg/mL]	MIC (Salmonella enteritidis [8]) [µg/mL]	MIC (Salmonella enteritidis [9]) [µg/mL]	MIC (Salmonella enteritidis [10]) [µg/mL]	MIC (Salmonella enteritidis [11]) [µg/mL]	MIC (Salmonella enteritidis [12]) [µg/mL]	MIC (Salmonella enteritidis [13]) [µg/mL]	MIC (Salmonella enteritidis [14]) [µg/mL]	MIC (Salmonella enteritidis [15]) [µg/mL]	MIC (Salmonella enteritidis [16]) [µg/mL]	MIC (Salmonella enteritidis [17]) [µg/mL]	MIC (Salmonella enteritidis [18]) [µg/mL]	MIC (Salmonella enteritidis [19]) [µg/mL]	MIC (Salmonella enteritidis [20]) [µg/mL]	also measured
O=C(O)c1cn(C2CC2)c2cc(N3CCNCC3)c(F)cc2c1=O [CIPROFLOXACIN]	1 (≈ 3.02 µM)	1.5 (≈ 4.53 µM)	0.125 (≈ 0.377 µM)	0.5 (≈ 1.51 µM)	> 32	0.032 (≈ 0.0966 µM)	0.032 (≈ 0.0966 µM)	0.023 (≈ 0.0694 µM)	0.19 (≈ 0.573 µM)	0.047 (≈ 0.142 µM)	0.38 (≈ 1.15 µM)	0.047 (≈ 0.142 µM)	0.032 (≈ 0.0966 µM)	4 (≈ 12.1 µM)	0.19 (≈ 0.573 µM)	3 (≈ 9.05 µM)	0.016 (≈ 0.0483 µM)	0.032 (≈ 0.0966 µM)	0.094 (≈ 0.284 µM)	4 (≈ 12.1 µM)	MIC (Salmonella enteritidis [21]): 0.047 µg/mL (≈ 0.142 µM); MIC (Salmonella enteritidis [22]): 0.016 µg/mL (≈ 0.0483 µM)
CCn1cc(C(=O)O)c(=O)c2ccc(C)nc21 [NALIDIXIC ACID]	> 256	> 256	> 256	> 256	> 256	32 (≈ 138 µM)	4 (≈ 17.2 µM)	8 (≈ 34.4 µM)	> 256	32 (≈ 138 µM)	> 256	4 (≈ 17.2 µM)	32 (≈ 138 µM)	> 256	> 256	> 256	6 (≈ 25.8 µM)	24 (≈ 103 µM)	8 (≈ 34.4 µM)	> 256	MIC (Salmonella enteritidis [23]): > 256 µg/mL; MIC (Salmonella enteritidis [24]): > 256 µg/mL; MIC (Salmonella enteritidis [25]): > 256 µg/mL; MIC (Salmonella enteritidis [26]): > 256 µg/mL; MIC (Salmonella enteritidis [27]): > 256 µg/mL; MIC (Salmonella enteritidis [21]): 32 µg/mL (≈ 138 µM); MIC (Salmonella enteritidis [28]): > 256 µg/mL; MIC (Salmonella enteritidis [22]): 3 µg/mL (≈ 12.9 µM)
CN(C)[C@@H]1C(O)=C(C(N)=O)C(=O)[C@@]2(O)C(O)=C3C(=O)c4c(O)cccc4[C@@](C)(O)[C@H]3C[C@@H]12 [TETRACYCLINE]		0.75 (≈ 1.69 µM)		0.094 (≈ 0.212 µM)							0.25 (≈ 0.563 µM)			1 (≈ 2.25 µM)						1.5 (≈ 3.38 µM)	MIC (Salmonella enteritidis [24]): 1 µg/mL (≈ 2.25 µM); MIC (Salmonella enteritidis [25]): 12 µg/mL (≈ 27 µM); MIC (Salmonella enteritidis [27]): 1.5 µg/mL (≈ 3.38 µM); MIC (Salmonella enteritidis [28]): 1 µg/mL (≈ 2.25 µM)
